In ChEMBL document CHEMBL5344428, “Discovery, Crystallographic Studies, and Mechanistic Investigations of Novel Phenylalanine Derivatives Bearing a Quinazolin-4-one Scaffold as Potent HIV Capsid Modulators” (J Med Chem, 2023):

Experiments:
[1] = test system: Human immunodeficiency virus 1; experiment: Antiviral activity against HIV-1 IIIB infected in human MT4 cells assessed as protection against virus induced cytopathic effect; format: functional, organism-based; conditions: Human immunodeficiency virus 1, IIIB
Method in brief: (§1)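 MT-4 cells were infected with HIV-1 IIIB or HIV-2 ROD, and cell viability was read by MTT. […] Each value was run in at least triplicate and averaged from at least three independent experiments.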

[2] = Cytotoxicity against human MT4 cells assessed as reduction in cell viability; format: toxicity, cell-based
Method in brief: (§2)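 Uninfected MT-4 cells were exposed to compound, and viability was read by the MTT method. […] Each value was run in at least triplicate and averaged from at least three independent experiments.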

[3] = Selectivity index, ratio of CC50 for cytotoxicity against human MT4 cells to EC50 for antiviral activity against HIV2 ROD infected in human MT4 cells; format: toxicity, cell-based; conditions: read-out: Ratio CC50/EC50
Method in brief: (§3)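 SI is CC50 divided by EC50. CC50 comes from MTT viability of uninfected MT-4 cells. EC50 comes from MTT-read protection of MT-4 cells infected with HIV-1 IIIB or HIV-2 ROD. Each value was run in at least triplicate.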

[4] = test system: Human immunodeficiency virus 2; experiment: Antiviral activity against HIV-2 ROD infected in human MT4 cells assessed as protection against virus induced cytopathic effect; format: functional, organism-based; conditions: Human immunodeficiency virus 2, ROD; method in brief: as §1
[5] = Selectivity index, ratio of CC50 for cytotoxicity against human MT4 cells to EC50 for antiviral activity against HIV1 IIIB infected in human MT4 cells; format: toxicity, cell-based; conditions: read-out: Ratio CC50/EC50; method in brief: as §3
[6] = Selectivity ratio of EC50 for antiviral activity against HIV1 IIIB infected in human MT4 cells to EC50 for antiviral activity against HIV2 ROD infected in human MT4 cells; format: toxicity, cell-based
Method in brief: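 Ratio is EC50 against HIV-1 IIIB divided by EC50 against HIV-2 ROD. Both EC50 values come from MTT-read protection of infected MT-4 cells.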

MT4 = experiment: (§4) Cytotoxicity against human MT4 cells assessed as reduction in cell viability incubated for 5 days by MTT assay; format: toxicity, cell-based; conditions: mt4, 120 h, time 5 day; method in brief: as §2
[7] = test system: Human immunodeficiency virus 1; experiment: Antiviral activity against HIV1 IIIB infected in human MT4 cells assessed as reduction in virus induced cytopathic effect measured after 5 days by MTT assay; format: functional, organism-based; conditions: Human immunodeficiency virus 1, IIIB, MT4, 120 h; method in brief: as §1
[8] = test system: Human immunodeficiency virus 2; experiment: Antiviral activity against HIV2 ROD infected in human MT4 cells assessed as reduction in virus induced cytopathic effect measured after 5 days by MTT assay; format: functional, organism-based; conditions: Human immunodeficiency virus 2, ROD, MT4, 120 h; method in brief: as §1
[9] = Metabolic stability in human liver assessed as intrinsic clearance at 1 uM incubated for 60 mins in presence of NADPH by LC-MS/MS analysis; format: ADME, tissue-based; conditions: read-out: CLH
Method in brief: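 Human liver microsomes were used at a final 0.5 mg protein/mL, incubated 60 min with an NADPH regenerating system. The no-cofactor arm replaced NADPH with buffer. T1/2 came from linear regression of the kinetic data. CLint(mic) = (0.693/T1/2)/mg microsomal protein per mL. CLint(liver) was scaled by mg microsomal protein/g liver and g liver/kg body weight.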

[10] = as §4; format: toxicity, cell-based; conditions: MT4 cells, time 5 day; method in brief: as §2

EC50 [1] [nM]	EC50 [4] [nM]	CLint scaled at 1 µM [9] [mL/min/kg]	SMILES	CC50 [2] [nM]	selectivity ratio [3]	selectivity ratio [5]	Ratio EC50 [6]	CC50 (MT4) [nM]	EC50 [7] [nM]	EC50 [8] [nM]	CC50 at 120 h [10] [nM]
860	350		COc1ccc(N(C)C(=O)[C@H](Cc2cc(F)cc(F)c2)NC(=O)CN2CCN(S(=O)(=O)c3ccc(Br)cc3)CC2)cc1	13200	37.8	15.4	2.46				
			O=C(CN1CCN(S(=O)(=O)c2ccc([N+](=O)[O-])cc2)CC1)N[C@@H](Cc1cc(F)cc(F)c1)c1nc2ccccc2c(=O)n1-c1ccc(S(=O)(=O)N2CCS(=O)(=O)CC2)cc1		> 70.6	> 45.6	1.54	> 139000	3040	1970	
790	360		COc1ccc(N(C)C(=O)[C@H](Cc2cc(F)cc(F)c2)NC(=O)CN2CCN(S(=O)(=O)c3ccc(F)cc3)CC2)cc1	19200	53.3	24.3	2.19				
180	90		COc1ccc(N(C)C(=O)[C@H](Cc2cc(F)cc(F)c2)NC(=O)CN2CCN(S(=O)(=O)c3ccccc3F)CC2)cc1	181000	2010	1000	2				
200	100		COc1ccc(N(C)C(=O)[C@H](Cc2cc(F)cc(F)c2)NC(=O)CN2CCN(S(=O)(=O)c3ccccc3)CC2)cc1	114000	1140	570	2				
210	30		COc1ccc(N(C)C(=O)[C@H](Cc2cc(F)cc(F)c2)NC(=O)CN2CCN(S(=O)(=O)c3ccc(NC(C)=O)cc3)CC2)cc1	91600	3050	436	7				
1010	480		COc1ccc(N(C)C(=O)[C@H](Cc2cc(F)cc(F)c2)NC(=O)CN2CCN(S(=O)(=O)c3ccc([N+](=O)[O-])cc3)CC2)cc1	14800	30.9	14.7	2.1				
930	440		COc1ccc(N(C)C(=O)[C@H](Cc2cc(F)cc(F)c2)NC(=O)CN2CCN(S(=O)(=O)c3ccc(Cl)cc3)CC2)cc1	9050	20.6	9.73	2.11				
120	50		COc1ccc(N(C)C(=O)[C@H](Cc2cc(F)cc(F)c2)NC(=O)CN2CCN(S(=O)(=O)c3ccc(N)cc3)CC2)cc1	117000	2340	977	2.4				
910	120		COc1ccc(N(C)C(=O)[C@H](Cc2cc(F)cc(F)c2)NC(=O)CN2CCN(S(=O)(=O)c3ccc(C)cc3)CC2)cc1	> 204000	> 1700	> 224	7.58				
1490	170		COc1ccc(N(C)C(=O)[C@H](Cc2cc(F)cc(F)c2)NC(=O)CN2CCN(S(=O)(=O)c3cccc([N+](=O)[O-])c3)CC2)cc1	83900	493	56.3	8.76				
2840	1190		COc1ccc(N(C)C(=O)[C@H](Cc2cc(F)cc(F)c2)NC(=O)CN2CCN(S(=O)(=O)c3ccccc3[N+](=O)[O-])CC2)cc1	94900	79.7	33.4	2.39				
			COc1ccc(-n2c([C@H](Cc3ccccc3)NC(=O)CN3CCN(S(=O)(=O)c4ccc([N+](=O)[O-])cc4)CC3=O)nc3ccccc3c2=O)cc1		> 312	> 119	2.65	> 179000	1510	570	
160	110		COc1ccc(N(C)C(=O)[C@H](Cc2cc(F)cc(F)c2)NC(=O)CN2CCN(S(=O)(=O)c3cccc(N)c3)CC2)cc1	109000	987	679	1.45				
		280	O=C(O)Cc1ccccc1Nc1c(Cl)cccc1Cl [DICLOFENAC]								
520	140		COc1ccc(N(C)C(=O)[C@H](Cc2cc(F)cc(F)c2)NC(=O)CN2CCN(S(=O)(=O)c3ccccc3N)CC2)cc1	63600	454	122	3.71				
240	120		COc1ccc(N(C)C(=O)[C@H](Cc2cc(F)cc(F)c2)NC(=O)CN2CCN(S(=O)(=O)c3cccc(F)c3)CC2)cc1	> 202000	> 1690	> 843	2				
			COc1ccc(-n2c(SCCS(C)(=O)=O)nnc2[C@H](Cc2ccccc2)NC(=O)Cc2c(C)[nH]c3ccccc23)cc1		10	42	0.24		3870	16000	162000
			COc1ccc(-n2c([C@H](Cc3ccccc3)NC(=O)CN3CCN(S(=O)(=O)c4ccc([N+](=O)[O-])cc4)CC3)nc3cc(F)ccc3c2=O)cc1		> 312	> 88	3.55		1990	560	> 175000
			COc1ccc(-n2c(SCC(N)=O)nnc2[C@H](Cc2ccccc2)NC(=O)Cc2c(C)[nH]c3ccccc23)cc1		32	135	0.24		880	3740	118000
			COc1ccc(-n2c([C@H](Cc3ccccc3)NC(=O)CN3CCN(S(=O)(=O)c4ccc(N)cc4)CC3)nc3cc(Cl)ccc3c2=O)cc1		> 1740	> 291	6.1		610	100	> 178000
			C#CCSc1nnc([C@H](Cc2ccccc2)NC(=O)Cc2c(C)[nH]c3ccccc23)n1-c1ccc(OC)cc1		6	12	0.52		2050	3940	24600
